Results taken from paper PMC4864154 (Journal of molecular biology, 2014).
Read-outs that look alike come from different tables or passages of the source.

How the values were obtained:
[1] = molecular target: recombinant GluN1/2A receptors (Rattus norvegicus, UniProt P35439+Q00959); assay type: cell-based
[2] = molecular target: GluN1-N616G/2A (Rattus norvegicus, UniProt P35439+Q00959, N616G); assay type: cell-based
[3] = molecular target: GluN1 S617 Gly-substituted GluN1/2A (Rattus norvegicus, UniProt P35439+Q00959, S617G); assay type: cell-based
[4] = molecular target: GluN1-I619G/2A (Rattus norvegicus, UniProt P35439+Q00959, I619G); assay type: cell-based
GluN1-I619G/2A, sequence (Q00959 23-1464, other chains not shown): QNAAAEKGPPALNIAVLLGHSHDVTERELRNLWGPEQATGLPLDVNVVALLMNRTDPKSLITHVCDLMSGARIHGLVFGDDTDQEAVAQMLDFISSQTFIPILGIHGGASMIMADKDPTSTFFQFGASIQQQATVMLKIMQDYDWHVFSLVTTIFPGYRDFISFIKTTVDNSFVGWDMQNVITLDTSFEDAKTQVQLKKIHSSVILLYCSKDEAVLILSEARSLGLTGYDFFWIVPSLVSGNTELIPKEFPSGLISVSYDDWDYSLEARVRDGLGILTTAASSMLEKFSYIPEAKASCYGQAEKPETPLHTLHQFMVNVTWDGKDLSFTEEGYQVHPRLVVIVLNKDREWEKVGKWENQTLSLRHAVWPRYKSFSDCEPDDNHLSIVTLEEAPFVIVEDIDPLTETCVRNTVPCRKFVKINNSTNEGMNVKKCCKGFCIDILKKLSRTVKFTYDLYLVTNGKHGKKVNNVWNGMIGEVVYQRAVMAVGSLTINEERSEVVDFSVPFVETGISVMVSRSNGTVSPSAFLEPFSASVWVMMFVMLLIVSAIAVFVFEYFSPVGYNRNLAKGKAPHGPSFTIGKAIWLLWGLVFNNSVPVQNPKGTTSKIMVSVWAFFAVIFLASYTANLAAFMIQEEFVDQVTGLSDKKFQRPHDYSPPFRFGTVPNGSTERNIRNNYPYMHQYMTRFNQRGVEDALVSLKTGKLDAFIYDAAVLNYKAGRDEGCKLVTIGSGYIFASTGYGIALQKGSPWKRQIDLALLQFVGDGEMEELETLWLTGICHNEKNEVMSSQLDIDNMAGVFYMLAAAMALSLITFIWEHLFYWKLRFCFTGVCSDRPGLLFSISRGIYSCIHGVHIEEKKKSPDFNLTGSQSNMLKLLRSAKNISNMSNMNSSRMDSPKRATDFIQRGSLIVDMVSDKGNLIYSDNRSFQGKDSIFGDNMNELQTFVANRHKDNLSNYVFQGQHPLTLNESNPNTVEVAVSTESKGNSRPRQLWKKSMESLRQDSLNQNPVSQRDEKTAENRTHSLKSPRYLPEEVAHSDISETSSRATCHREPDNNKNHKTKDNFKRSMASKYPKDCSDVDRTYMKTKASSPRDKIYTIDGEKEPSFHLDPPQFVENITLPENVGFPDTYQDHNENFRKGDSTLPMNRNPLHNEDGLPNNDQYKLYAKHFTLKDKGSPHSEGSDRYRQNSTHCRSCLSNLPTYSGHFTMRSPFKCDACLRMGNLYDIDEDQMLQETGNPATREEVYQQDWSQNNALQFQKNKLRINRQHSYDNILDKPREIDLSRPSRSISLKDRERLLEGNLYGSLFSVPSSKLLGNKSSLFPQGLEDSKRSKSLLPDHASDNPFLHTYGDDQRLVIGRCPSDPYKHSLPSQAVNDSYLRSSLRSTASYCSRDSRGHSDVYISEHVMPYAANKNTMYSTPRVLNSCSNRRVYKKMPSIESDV
Outline: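 Xenopus oocytes were injected with cRNA for rat GluN1-1a I619G (site-directed mutant, sequence-verified) at 1 ng and WT GluN2A at 10 ng per oocyte. Two-electrode voltage clamp at -60 mV in buffer of 115 mM NaCl, 2 mM KCl, 5 mM HEPES and 1.8 mM BaCl2, pH 7.6. Percent steady-state block of agonist-evoked current by 100 nM test compound or 0.5 mM Mg2+. Mean + SEM from 4–8 oocytes; ANOVA against WT.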

[5] = molecular target: GluN1 E621 Gly-substituted GluN1/2A (Rattus norvegicus, UniProt P35439+Q00959, E621G); assay type: cell-based; conditions: 100 nM ArgTX-636, -60 mV
Outline: (§1)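 Rat GluN1-1a and GluN2A cDNAs carrying Gly substitutions made by site-directed mutagenesis and sequence-verified. Xenopus oocytes were each injected with cRNA (1 ng GluN1, 10 ng GluN2A). Two-electrode voltage clamp at -60 mV in buffer of 115 mM NaCl, 2 mM KCl, 5 mM HEPES and 1.8 mM BaCl2, pH 7.6. Percent block of agonist-evoked steady-state current by 100 nM test compound. Mean + SEM from 4–8 oocytes; ANOVA against WT.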

[6] = molecular target: GluN2A N614 Gly-substituted GluN1/2A (Rattus norvegicus, UniProt P35439+Q00959, N614G); assay type: cell-based; conditions: 100 nM ArgTX-636, -60 mV
Outline: as §1

[7] = molecular target: GluN2A N615 Gly-substituted GluN1/2A (Rattus norvegicus, UniProt P35439+Q00959, N615G); assay type: cell-based; conditions: 100 nM ArgTX-636, -60 mV
Outline: as §1

[8] = molecular target: GluN2A S616 Gly-substituted GluN1/2A (Rattus norvegicus, UniProt P35439+Q00959, S616G); assay type: cell-based; conditions: 100 nM ArgTX-636, -60 mV
Outline: as §1

[9] = molecular target: GluN2A V617 Gly-substituted GluN1/2A (Rattus norvegicus, UniProt P35439+Q00959, V617G); assay type: cell-based; conditions: 100 nM ArgTX-636, -60 mV
Outline: as §1

[10] = tested on: GluN1/2A and GluN1/2B over GluN1/2C and GluN1/2D NMDAR subtypes; conditions: ref [44]; [48]; cited from earlier work
[11] = molecular target: WT GluN1/2A (Rattus norvegicus, UniProt P35439+Q00959); test: Two-electrode voltage-clamp, steady-state block in Xenopus oocytes, WT receptor; assay type: cell-based
[12] = holding potential -80 mV, Glu 100 μM, Gly 50 μM, HEK293

recombinant GluN1/2A receptors, sequence (Q00959 23-1464, other chains not shown): as above
GluN1-N616G/2A, sequence (Q00959 23-1464, other chains not shown): as above

NC(=O)C[C@H](NC(=O)Cc1ccc(O)cc1O)C(=O)NCCCCCNCCCNCCCNC(=O)[C@@H](N)CCCN=C(N)N [ArgTX-636, argiotoxin-636]
decrease in dissociation rate over -60 to -100 mV ([1]; 500 nM ArgTX-636, -60 to -100 mV range): less than 2 fold | increase in rate of onset of block per 20-mV negative depolarization ([1]; 500 nM ArgTX-636, membrane potential below -60 mV): approximately 5 fold | steady-state block of the current ([1]; 500 nM ArgTX-636 for 6 s, 100 μM Glu, -80 mV): 96 ± 1% | fold higher association rate constant compared to memantine ([1]; ArgTX-636 Kon vs literature memantine Kon): approximately 10 fold | association rate constant (Kon) with the open channel [1, 12]: 4.4 ± 0.3 × 10^6 M^-1 s^-1 | dissociation rate constant (Koff) with the open channel [1, 12]: 0.36 ± 0.09 s⁻¹ | mechanism of block (trapping) ([1]; recovery after wash in absence of agonist, 500 nM ArgTX-636, -80 mV): trapping blocker | percent steady-state block ([2]; 100 nM ArgTX-636, -60 mV, GluN1 N616G): 78% | percent steady-state block ([3]; 100 nM ArgTX-636, -60 mV, GluN1 S617G): less than 15% | percent steady-state block ([4]; 100 nM ArgTX-636, -60 mV, GluN1 I619G): less than 15% | percent steady-state block [5]: less than 15% | percent steady-state block [6]: ~100% | percent steady-state block [7]: ~100% | percent steady-state block [8]: ~100% | percent steady-state block [9]: ~100% | selectivity for GluN1/2A and GluN1/2B over GluN1/2C and GluN1/2D [10]: more than 20 fold

C[C@]12N[C@H](Cc3ccccc31)c1ccccc12 [MK-801, dizocilpine]
percent steady-state block [11]: 75% | percent steady-state block [2]: less than 40% | percent steady-state block [3]: less than 40%

[Mg+2] [Mg^2+]
percent steady-state block ([11]; 0.5 mM Mg^2+, WT): 88% | percent steady-state block ([2]; 0.5 mM Mg^2+, GluN1-N616G/2A): 28% | percent steady-state block ([4]; 0.5 mM Mg^2+, GluN1-I619G/2A): 53%
